Measurements: ChEMBL document CHEMBL1135836, “Cyclodextrin-derived host molecules as reversal agents for the neuromuscular blocker rocuronium bromide: synthesis and structure-activity relationships” (J Med Chem, 2002)

Key:
Format in all cases: functional
Cavia porcellus [1] = experiment: In vivo reversal activity versus ~90% block by rocuronium in guinea pig
How it was run: (§1)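 Male Dunkin-Hartley guinea pigs (600-900 g), anaesthetized ip with pentobarbitone 10 mg/kg plus urethane 1000 mg/kg, tracheotomized and ventilated. Continuous iv rocuronium infusion (~10 nmol kg-1 min-1) was raised to a steady 85-90% block. Increasing iv doses of agent were given cumulatively. ED50 = 50% recovery versus preblock twitch, by regression. Mean ± SEM of at least two experiments, or one.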

Mus musculus [2] = species on record: Mus musculus; experiment: In vitro reversal activity versus ~90% block by rocuronium in isolated mouse hemidiaphragm, expressed as % of maximum reversal at 14.4 uM conc.
Cavia porcellus [3] = experiment: In vivo reversal activity versus ~90% block by rocuronium in guinea pig, expressed as % of maximum reversal at 3.2 umol/kg conc.
How it was run: (§2)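 Male Dunkin-Hartley guinea pigs (600-900 g) anaesthetized ip with pentobarbitone 10 mg/kg plus urethane 1000 mg/kg, tracheotomized and artificially ventilated. Continuous iv rocuronium bromide infusion (~10 nmol kg-1 min-1) raised until steady-state twitch block of 85-90%. Increasing single iv doses of reversal agent given by a separate catheter. Max reversal is peak twitch recovery versus preblock height at highest dose tested; means ± SEM, n ≥ 2 or single experiment.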

Mus musculus [4] = species on record: Mus musculus; experiment: In vitro reversal activity versus ~90% block by rocuronium in isolated mouse hemidiaphragm, expressed as effective conc.
Cavia porcellus [5] = experiment: In vivo reversal activity versus ~90% block by rocuronium in guinea pig, expressed as % of maximum reversal at 0.2 umol/kg conc.; how it was run: as §1
Mus musculus [6] = species on record: Mus musculus; experiment: In vitro reversal activity versus ~90% block by rocuronium in isolated mouse hemidiaphragm, expressed as % of maximum reversal at 3.6 uM conc.
Cavia porcellus [7] = experiment: In vivo reversal activity versus ~90% block by rocuronium in guinea pig, expressed as % of maximum reversal at 25.6 umol/kg conc.; how it was run: as §2
Cavia porcellus [8] = experiment: In vivo reversal activity versus ~90% block by rocuronium in guinea pig, expressed as % of maximum reversal at 1.3 umol/kg conc.; how it was run: as §1
Mus musculus [9] = species on record: Mus musculus; experiment: In vitro reversal activity versus ~90% block by rocuronium in isolated mouse hemidiaphragm, expressed as % of maximum reversal at 7.2 uM conc.
Cavia porcellus [10] = experiment: In vivo reversal activity versus ~90% block by rocuronium in guinea pig, expressed as % of maximum reversal at 30.7 umol/kg conc.; how it was run: as §2
Mus musculus [11] = species on record: Mus musculus; experiment: In vitro reversal activity versus ~90% block by rocuronium in isolated mouse hemidiaphragm, expressed as % of maximum reversal at 18 uM conc.
Cavia porcellus [12] = experiment: In vivo reversal activity versus ~90% block by rocuronium in guinea pig, expressed as % of maximum reversal at 0.6 umol/kg conc.; how it was run: as §1
Mus musculus [13] = species on record: Mus musculus; experiment: In vitro reversal activity versus ~90% block by rocuronium in isolated mouse hemidiaphragm, expressed as % of maximum reversal at 5.4 uM conc.
Cavia porcellus [14] = experiment: In vivo reversal activity versus ~90% block by rocuronium in guinea pig, expressed as % of maximum reversal at 1.4 umol/kg conc.; how it was run: as §1
Mus musculus [15] = species on record: Mus musculus; experiment: In vitro reversal activity versus ~90% block by rocuronium in isolated mouse hemidiaphragm, expressed as % of maximum reversal at 2.2 uM conc.
Cavia porcellus [16] = experiment: In vivo reversal activity versus ~90% block by rocuronium in guinea pig, expressed as % of maximum reversal at 21 umol/kg conc.; how it was run: as §2
Cavia porcellus [17] = experiment: In vivo reversal activity versus ~90% block by rocuronium in guinea pig, expressed as % of maximum reversal at 2.5 umol/kg conc.; how it was run: as §2
Mus musculus [18] = species on record: Mus musculus; experiment: In vitro reversal activity versus ~90% block by rocuronium in isolated mouse hemidiaphragm, expressed as % of maximum reversal at 12.6 uM conc.

Row | Structure (SMILES) | ED50 (Cavia porcellus [1]) [µmol/kg] | EC50 (Mus musculus [4]) [µM] | other results
1 | O=C([O-])CCCSCC1O[C@@H]2O[C@@H]3C(CSCCCC(=O)[O-])O[C@H](O[C@@H]4C(CSCCCC(=O)[O-])O[C@H](O[C@@H]5C(CSCCCC(=O)[O-])O[C@@H](O[C@@H]6C(CSCCCC(=O)[O-])O[C@H](O[C@@H]7C(CSCCCC(=O)[O-])O[C@H](O[C@@H]8C(CSCCCC(=O)[O-])O[C@H](O[C@H]1C(O)C2O)C(O)C8O)C(O)C7O)C(O)C6O)C(O)C5O)C(O)C4O)C(O)C3O.[Na+].[Na+].[Na+].[Na+].[Na+].[Na+].[Na+] (stereo partly specified) | 0.49 | 5 | Max reversal (Mus musculus [2]): 95.3%; Max reversal (Cavia porcellus [3]): 99.6%
2 | O=S(=O)([O-])CCCSCC1O[C@@H]2O[C@@H]3C(CSCCCS(=O)(=O)[O-])O[C@H](O[C@@H]4C(CSCCCS(=O)(=O)[O-])O[C@H](O[C@@H]5C(CSCCCS(=O)(=O)[O-])O[C@H](O[C@@H]6C(CSCCCS(=O)(=O)[O-])O[C@H](O[C@@H]7C(CSCCCS(=O)(=O)[O-])O[C@H](O[C@@H]8C(CSCCCS(=O)(=O)[O-])O[C@H](O[C@@H]9C(CSCCCS(=O)(=O)[O-])O[C@H](O[C@H]1C(O)C2O)C(O)C9O)C(O)C8O)C(O)C7O)C(O)C6O)C(O)C5O)C(O)C4O)C(O)C3O.[Na+].[Na+].[Na+].[Na+].[Na+].[Na+].[Na+].[Na+] (stereo partly specified) | 0.07 | 1.8 | Max reversal (Cavia porcellus [5]): 98.6%; Max reversal (Mus musculus [6]): 99.3%
3 | Oc1ccc(SCC2O[C@@H]3O[C@@H]4C(CSc5ccc(O)cc5)O[C@H](O[C@@H]5C(CSc6ccc(O)cc6)O[C@H](O[C@@H]6C(CSc7ccc(O)cc7)O[C@H](O[C@@H]7C(CSc8ccc(O)cc8)O[C@H](O[C@@H]8C(CSc9ccc(O)cc9)O[C@H](O[C@@H]9C(CSc%10ccc(O)cc%10)O[C@H](O[C@@H]%10C(CSc%11ccc(O)cc%11)O[C@H](O[C@H]2C(O)C3O)C(O)C%10O)C(O)C9O)C(O)C8O)C(O)C7O)C(O)C6O)C(O)C5O)C(O)C4O)cc1 (stereo partly specified) | 4.1 | 4.9 | Max reversal (Mus musculus [2]): 93.2%; Max reversal (Cavia porcellus [7]): 79.3%
4 | O=C([O-])c1cccc(SCC2O[C@@H]3O[C@@H]4C(CSc5cccc(C(=O)[O-])c5)O[C@H](O[C@@H]5C(CSc6cccc(C(=O)[O-])c6)O[C@H](O[C@@H]6C(CSc7cccc(C(=O)[O-])c7)O[C@H](O[C@@H]7C(CSc8cccc(C(=O)[O-])c8)O[C@H](O[C@@H]8C(CSc9cccc(C(=O)[O-])c9)O[C@H](O[C@@H]9C(CSc%10cccc(C(=O)[O-])c%10)O[C@H](O[C@@H]%10C(CSc%11cccc(C(=O)[O-])c%11)O[C@H](O[C@H]2C(O)C3O)C(O)C%10O)C(O)C9O)C(O)C8O)C(O)C7O)C(O)C6O)C(O)C5O)C(O)C4O)c1.[Na+].[Na+].[Na+].[Na+].[Na+].[Na+].[Na+].[Na+] (stereo partly specified) | 0.28 | 3.3 | Max reversal (Cavia porcellus [8]): 102%; Max reversal (Mus musculus [9]): 95.7%
5 | O=C([O-])Cc1ccc(SCC2O[C@@H]3O[C@@H]4C(CO)O[C@H](O[C@@H]5C(CO)O[C@H](O[C@@H]6C(CO)O[C@H](O[C@@H]7C(CO)O[C@H](O[C@@H]8C(CO)O[C@H](O[C@@H]9C(CO)O[C@H](O[C@@H]%10C(CO)O[C@H](O[C@H]2C(O)C3O)C(O)C%10O)C(O)C9O)C(O)C8O)C(O)C7O)C(O)C6O)C(O)C5O)C(O)C4O)cc1.[Na+] (stereo partly specified) | 4.55 | 34.7 | Max reversal (Cavia porcellus [10]): 97.1%; Max reversal (Mus musculus [11]): 45%
6 | O=C([O-])CCC(=O)NCCSCC1O[C@@H]2O[C@@H]3C(CSCCNC(=O)CCC(=O)[O-])O[C@H](O[C@@H]4C(CSCCNC(=O)CCC(=O)[O-])O[C@H](O[C@@H]5C(CSCCNC(=O)CCC(=O)[O-])O[C@H](O[C@@H]6C(CSCCNC(=O)CCC(=O)[O-])O[C@H](O[C@@H]7C(CSCCNC(=O)CCC(=O)[O-])O[C@H](O[C@@H]8C(CSCCNC(=O)CCC(=O)[O-])O[C@H](O[C@@H]9C(CSCCNC(=O)CCC(=O)[O-])O[C@H](O[C@H]1C(O)C2O)C(O)C9O)C(O)C8O)C(O)C7O)C(O)C6O)C(O)C5O)C(O)C4O)C(O)C3O.[Na+].[Na+].[Na+].[Na+].[Na+].[Na+].[Na+].[Na+] (stereo partly specified) | 0.07 | 1.08 | Max reversal (Cavia porcellus [12]): 107.1%; Max reversal (Mus musculus [13]): 99.4%
7 | O=C([O-])c1ccc(SCC2O[C@@H]3O[C@@H]4C(CSc5ccc(C(=O)[O-])cc5)O[C@H](O[C@@H]5C(CSc6ccc(C(=O)[O-])cc6)O[C@H](O[C@@H]6C(CSc7ccc(C(=O)[O-])cc7)O[C@H](O[C@@H]7C(CSc8ccc(C(=O)[O-])cc8)O[C@H](O[C@@H]8C(CSc9ccc(C(=O)[O-])cc9)O[C@H](O[C@@H]9C(CSc%10ccc(C(=O)[O-])cc%10)O[C@H](O[C@@H]%10C(CSc%11ccc(C(=O)[O-])cc%11)O[C@H](O[C@H]2C(O)C3O)C(O)C%10O)C(O)C9O)C(O)C8O)C(O)C7O)C(O)C6O)C(O)C5O)C(O)C4O)cc1.[Na+].[Na+].[Na+].[Na+].[Na+].[Na+].[Na+].[Na+] (stereo partly specified) | 0.12 | 1 | Max reversal (Cavia porcellus [14]): 97.6%; Max reversal (Mus musculus [15]): 97%
8 | O=C([O-])CSCC1O[C@@H]2O[C@@H]3C(CSCC(=O)[O-])O[C@H](O[C@@H]4C(CSCC(=O)[O-])O[C@H](O[C@@H]5C(CSCC(=O)[O-])O[C@H](O[C@@H]6C(CSCC(=O)[O-])O[C@H](O[C@@H]7C(CSCC(=O)[O-])O[C@H](O[C@H]1C(O)C2O)C(O)C7O)C(O)C6O)C(O)C5O)C(O)C4O)C(O)C3O.[Na+].[Na+].[Na+].[Na+].[Na+].[Na+] (stereo partly specified) | > 21 | > 18 | Max reversal (Cavia porcellus [16]): 3.6%; Max reversal (Mus musculus [11]): 22.8%
9 | O=C([O-])CCCCCSCC1O[C@@H]2O[C@@H]3C(CSCCCCCC(=O)[O-])O[C@H](O[C@@H]4C(CSCCCCCC(=O)[O-])O[C@H](O[C@@H]5C(CSCCCCCC(=O)[O-])O[C@H](O[C@@H]6C(CSCCCCCC(=O)[O-])O[C@H](O[C@@H]7C(CSCCCCCC(=O)[O-])O[C@H](O[C@@H]8C(CSCCCCCC(=O)[O-])O[C@H](O[C@@H]9C(CSCCCCCC(=O)[O-])O[C@H](O[C@H]1C(O)C2O)C(O)C9O)C(O)C8O)C(O)C7O)C(O)C6O)C(O)C5O)C(O)C4O)C(O)C3O.[Na+].[Na+].[Na+].[Na+].[Na+].[Na+].[Na+].[Na+] (stereo partly specified) | 0.74 | 7 | Max reversal (Cavia porcellus [17]): 78.4%; Max reversal (Mus musculus [18]): 81.7%
